Tests used:
[1] = target: T1, Ectonucleotide pyrophosphatase/phosphodiesterase family member 3 (Homo sapiens) (UniProt O14638); assay: Inhibition of NPP3 in human HTB-85 cells assessed as production of p-nitrophenol using pnp-TMP at 100 uM measured after 20 mins by spectrophotometry; assay type: cell-based
T1 sequence (whole entry): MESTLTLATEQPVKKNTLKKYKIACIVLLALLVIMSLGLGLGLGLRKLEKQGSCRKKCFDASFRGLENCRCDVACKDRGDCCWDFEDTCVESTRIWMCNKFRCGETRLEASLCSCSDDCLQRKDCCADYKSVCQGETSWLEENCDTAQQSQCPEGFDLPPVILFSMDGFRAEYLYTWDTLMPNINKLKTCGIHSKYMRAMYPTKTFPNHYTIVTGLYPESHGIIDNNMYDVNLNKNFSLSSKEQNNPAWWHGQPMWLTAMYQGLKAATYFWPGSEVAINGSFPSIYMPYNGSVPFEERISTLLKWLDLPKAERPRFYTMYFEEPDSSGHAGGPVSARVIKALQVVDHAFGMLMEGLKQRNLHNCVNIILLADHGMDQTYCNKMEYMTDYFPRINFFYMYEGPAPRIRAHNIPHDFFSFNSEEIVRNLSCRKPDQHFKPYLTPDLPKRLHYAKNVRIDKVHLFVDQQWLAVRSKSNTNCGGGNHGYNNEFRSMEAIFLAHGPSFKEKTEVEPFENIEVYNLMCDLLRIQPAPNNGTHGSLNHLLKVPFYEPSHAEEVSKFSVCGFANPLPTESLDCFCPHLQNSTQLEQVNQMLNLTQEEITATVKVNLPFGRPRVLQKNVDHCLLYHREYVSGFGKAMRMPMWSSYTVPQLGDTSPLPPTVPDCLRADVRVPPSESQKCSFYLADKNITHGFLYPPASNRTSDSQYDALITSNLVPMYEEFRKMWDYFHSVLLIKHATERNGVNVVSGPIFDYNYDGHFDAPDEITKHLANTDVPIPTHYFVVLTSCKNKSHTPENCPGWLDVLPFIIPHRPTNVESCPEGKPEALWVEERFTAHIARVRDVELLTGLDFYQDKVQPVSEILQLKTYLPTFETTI
Procedure, shortened: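 Intact osteocarcinoma HTB85 (SaOS-2) cells in 24-well plates, 0.5 mL incubation mixture, analogue and pnp-TMP each at 100 μM. After 20 min an aliquot was read for p-nitrophenol at 410 nm. Substrate alone set as 100%. Mean ± SD of three experiments in triplicate.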

[2] = target: T2, Ectonucleotide pyrophosphatase/phosphodiesterase family member 1 (Homo sapiens, UniProt P22413); assay: Mixed type inhibition of human NPP1 expressed in COS7 cells assessed as production of p-nitrophenol using pnp-TMP as the substrate preincubated for 3 mins before substrate addition measured after 15 mins by Dixon/Cornish Bowden method; assay type: cell-based, COS-7; details: read-out: Ki(app)
T2 sequence (P22413 whole entry): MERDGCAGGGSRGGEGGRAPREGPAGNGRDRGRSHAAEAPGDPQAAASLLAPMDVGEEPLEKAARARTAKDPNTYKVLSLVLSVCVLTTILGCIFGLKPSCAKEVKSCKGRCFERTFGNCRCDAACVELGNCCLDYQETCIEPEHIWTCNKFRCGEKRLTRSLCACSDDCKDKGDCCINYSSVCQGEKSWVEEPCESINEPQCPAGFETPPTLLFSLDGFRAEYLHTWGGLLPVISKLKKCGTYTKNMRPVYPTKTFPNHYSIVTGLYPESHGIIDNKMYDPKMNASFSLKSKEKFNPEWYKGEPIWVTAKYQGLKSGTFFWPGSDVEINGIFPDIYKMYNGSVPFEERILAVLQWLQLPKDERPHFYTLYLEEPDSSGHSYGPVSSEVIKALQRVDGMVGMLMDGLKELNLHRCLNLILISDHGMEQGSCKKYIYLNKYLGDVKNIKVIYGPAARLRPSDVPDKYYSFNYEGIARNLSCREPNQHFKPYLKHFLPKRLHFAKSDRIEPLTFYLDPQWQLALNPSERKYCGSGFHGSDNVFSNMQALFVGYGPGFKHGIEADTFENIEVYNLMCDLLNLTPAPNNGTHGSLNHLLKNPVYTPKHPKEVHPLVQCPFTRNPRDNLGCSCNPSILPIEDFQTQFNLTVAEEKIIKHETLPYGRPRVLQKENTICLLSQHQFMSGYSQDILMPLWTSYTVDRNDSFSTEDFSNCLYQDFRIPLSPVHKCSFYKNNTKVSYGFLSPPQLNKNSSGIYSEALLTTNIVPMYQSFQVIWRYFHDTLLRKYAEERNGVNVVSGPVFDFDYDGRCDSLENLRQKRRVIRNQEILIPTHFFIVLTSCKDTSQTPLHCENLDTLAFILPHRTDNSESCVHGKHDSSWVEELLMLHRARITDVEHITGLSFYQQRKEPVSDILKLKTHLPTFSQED
Procedure, shortened: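 Crude protein extract from COS-7 cells transiently transfected with human NPP1 (sonicated, debris cleared at 300g), preincubated 3 min at 37 °C with inhibitor (0, 25, 50, 100 μM) in 1 mM CaCl2, 140 mM NaCl, 5 mM KCl, 50 mM Tris pH 8.5. pnp-TMP (25, 50, 100 μM) added; p-nitrophenol read at 410 nm after 15 min. Ki,app and inhibition type from Dixon and Cornish-Bowden plots, three independent experiments.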

[3] = target: T3, Ectonucleoside triphosphate diphosphohydrolase 3 (Homo sapiens) (UniProt O75355); assay: Inhibition of human NTPDase3 assessed as amount of inorganic phosphate released using ATP as the substrate preincubated at 100 uM for 3 mins before substrate addition after 15 mins by malachite green reagent method
T3 sequence (whole entry): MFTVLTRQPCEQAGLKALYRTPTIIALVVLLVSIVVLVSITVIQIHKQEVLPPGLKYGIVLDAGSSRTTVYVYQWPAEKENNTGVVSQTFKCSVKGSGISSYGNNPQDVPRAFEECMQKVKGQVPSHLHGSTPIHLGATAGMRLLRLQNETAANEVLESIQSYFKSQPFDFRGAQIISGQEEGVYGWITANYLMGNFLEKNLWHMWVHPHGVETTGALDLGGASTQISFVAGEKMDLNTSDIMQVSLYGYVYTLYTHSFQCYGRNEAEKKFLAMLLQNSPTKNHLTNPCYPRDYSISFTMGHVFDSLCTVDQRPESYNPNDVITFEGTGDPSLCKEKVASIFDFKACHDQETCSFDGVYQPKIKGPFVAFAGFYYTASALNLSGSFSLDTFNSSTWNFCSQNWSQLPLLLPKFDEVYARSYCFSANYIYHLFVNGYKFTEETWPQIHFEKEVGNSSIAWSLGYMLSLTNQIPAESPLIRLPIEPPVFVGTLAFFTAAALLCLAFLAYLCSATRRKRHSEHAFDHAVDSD
Procedure, shortened: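 Crude extracts of COS-7 cells transiently transfected with human NTPDase1, -2, -3 or -8, preincubated 3 min at 37 °C in Tris-Ringer medium pH 7.4 with analogue (final 100 μM). Started with 100 μM ATP, stopped after 15 min with malachite green; released Pi read at 630 nm. ATP alone set as 100%. Mean ± SD of 3−6 experiments in triplicate.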

Row | SMILES | inhibition [1] [%] | Ki [2] [µM] | inhibition [3] [%]
1 | B[P@@](=O)(OC[C@H]1O[C@@H](n2cnc3c(N)ncnc32)[C@H](O)[C@@H]1O)OP(=O)(O)CP(=O)(O)O | 90 | 0.5 | < 18
2 | B[P@](=O)(OC[C@H]1O[C@@H](n2cnc3c(N)nc(SC)nc32)[C@H](O)[C@@H]1O)OP(=O)(O)CP(=O)(O)O | 90 | 56 | < 18
3 | B[P@](=O)(OC[C@H]1O[C@@H](n2cnc3c(N)ncnc32)[C@H](O)[C@@H]1O)OP(=O)(O)CP(=O)(O)O | 41 | 7 | < 18
4 | CSc1nc(N)c2ncn([C@@H]3O[C@H](COP(=O)(O)C(F)(F)P(=O)(O)O)[C@@H](O)[C@H]3O)c2n1 | 41 | 26 | < 18
